# Screening results deposited in PubChem BioAssay by Sanford-Burnham Center for Chemical Genomics.
# Rows were chosen to be rich in hits. Some 1.6% of all compounds tested hit in one or more screens of this group.
# FLuc inhib CS = counter-screen for luciferase assay inhibitors: firefly luciferase inhibition; ATPLite firefly luciferase biochemical luminescence, 10 min; inhibition, % at 10 µM; 1.5% of 200,000 active; AID 1006;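 active = inhibition above about 50% when tested at 10 µM, limit read from the data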
# Target sequence (P08659 whole entry, looked up): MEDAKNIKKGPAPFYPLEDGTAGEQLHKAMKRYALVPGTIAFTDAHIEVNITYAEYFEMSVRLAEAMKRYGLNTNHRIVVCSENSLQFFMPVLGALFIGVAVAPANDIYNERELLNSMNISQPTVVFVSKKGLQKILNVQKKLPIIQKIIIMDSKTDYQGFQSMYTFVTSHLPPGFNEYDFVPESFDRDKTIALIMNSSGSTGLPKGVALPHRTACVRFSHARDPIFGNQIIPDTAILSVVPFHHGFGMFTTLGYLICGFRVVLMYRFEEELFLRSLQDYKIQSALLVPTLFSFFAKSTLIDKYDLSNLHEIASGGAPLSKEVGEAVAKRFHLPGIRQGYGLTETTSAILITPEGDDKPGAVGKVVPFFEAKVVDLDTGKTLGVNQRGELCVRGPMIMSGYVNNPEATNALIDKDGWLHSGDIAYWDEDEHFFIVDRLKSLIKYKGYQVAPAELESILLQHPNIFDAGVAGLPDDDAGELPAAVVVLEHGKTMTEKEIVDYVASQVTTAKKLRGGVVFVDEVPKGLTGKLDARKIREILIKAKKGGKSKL
# FLuc act counter = affects firefly luciferase, flagging false hits in luciferase stimulation screens. P08659. activation factor at 10 µM. ATPlite luciferase biochemical, luminescence, 10 min; 0 = ATP-free wells, 1 = DMSO control. 200,000 tested, under 10 active;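 active = luciferase activation factor, scaled between plate controls, of at least 2 with compound at 10 µM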
#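 System: luciferase plus luciferin reagent, cell-free; medium: PBS as buffer for the ATP substrate; dosing: test compounds dosed from 2 mM stocks in 100% DMSO; timing: 10 min post-reagent at room temperature; measured by: luminescence measurement of luciferase light output; evaluation: luciferase activation, seen as luminescence increase over controls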
# PPC-1+TRAIL kill = compounds killing PPC-1 cancer cells with TRAIL present (potentiator screen, no TRAIL-free arm); PPC-1 cells + TRAIL, ATPLite viability luminescence; cell killing (% activity), % at 4 µM or 5 µM; 0.41% of 220,000 active; AID 1443;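 active = cell killing above 50% in the first pass at 4 µM, then a duplicate retest at 5 µM averaging 50% or more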
# C8 TRAIL sens = caspase-8 TRAIL sensitization. NB7+C8 cells + TRAIL, ATPlite viability luminescence. inhibition (viability loss, TRAIL sensitization), % at 10 µM. 1% of 360,000 active. AID 624354;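 active = compounds causing at least 50% loss of cell viability in the single-dose screen, relative to plate controls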
# Hits are given with their value; - = inactive; . = no result shown; ! = not active in a repeat.
SMILES,FLuc inhib CS,FLuc act counter,PPC-1+TRAIL kill,C8 TRAIL sens
Cc1ccc(-c2cc(C(=O)N/N=C/c3c(C)nn(-c4ccccc4)c3C)n[nH]2)s1,-,-,-,-
C#CCOCCOCCOCCNc1nc(N2CCN(C(=O)[C@H](CCCCN)n3cc([C@@H](N)[C@H](C)CC)nn3)CC2)nc(N2CCN(C(=O)[C@H](CCC(=O)O)n3cc([C@@H](N)CCSC)nn3)CC2)n1,.,.,.,-
O=S(=O)(c1ccc(Cl)cc1)N1CCN(CCc2ccncc2)CC1,.,.,.,-
CCCCN(C(=O)NC(=O)Nc1nc2ccc(OC)cc2s1)S(C)(=O)=O,50.3,-,-,-
CC(C)C(=O)Nc1nnc(SCC(=O)NC2CCCC2)s1,.,.,.,-
CCOc1cccc(-c2nc3cc(C)ccc3o2)c1,68,-,-,-
O=C(N/N=C/c1ccc(N2CCOCC2)cc1)c1ccc(NS(=O)(=O)c2cccs2)cc1,-,-,-,-
N#Cc1ccccc1OCc1cccc(S(=O)(=O)N2CCOCC2)c1,.,.,.,-
CCOc1ccc(C(=O)NCC(=O)OCC(=O)Nc2ccc(C)c(S(=O)(=O)N(C)C)c2)cc1,64.6,-,-,-
CC(C)NC(=O)c1cc(C2CCCCN2S(=O)(=O)c2ccccc2)on1 (centres undefined),.,.,.,-
CCN(c1ccccc1)S(=O)(=O)c1ccc(OC)c(NC(=O)c2cc(F)c(F)c(F)c2F)c1,.,.,.,56
Cc1ccc(Nc2nc3ccccc3s2)c(C)c1,66,-,-,55
N/C(=N\OC(=O)/C=C/c1ccccc1Cl)c1ccccn1,74,-,-,-
O=C(CSCSCC(=O)Nc1ccc2c(c1)OCO2)Nc1ccc2c(c1)OCO2,-,-,-,-
Cc1cccc(C(=O)N/N=C/c2ccccn2)c1,50.6,-,-,-
Cc1c(Nc2nc(-c3cccc([N+](=O)[O-])c3)cs2)c(=O)n(-c2ccccc2)n1C,-,-,-,-
CC(C)CC(=O)NN(C)c1nc(-c2ccccc2)nnc1C(F)(F)F,-,-,-,-
CCOC(=O)Cc1nnc(-c2ccccc2)o1,-,-,-,-
CCOc1ccc(-c2nnc(-c3ccccc3)o2)cc1,75,-,-,58
CN(C)CCNCCCNc1c2ccccc2nc2cccc([N+](=O)[O-])c12,.,.,.,61
CC(=O)n1cc(N(C(=O)CCl)c2ccc([N+](=O)[O-])cc2)c2ccccc21,.,.,-,72
O=[N+]([O-])c1c(Nc2cccc(O)c2)cc(Cl)c2nonc12,.,.,.,59
C/C(=N/NC(=O)c1ccc(C(C)(C)C)cc1)c1ccccn1,.,.,.,-
Cc1ccc(OCc2nc(-c3cccs3)no2)c([N+](=O)[O-])c1,60.9,-,-,-
O=C(N/N=C/c1ccc(O)cc1)c1cccc(C(F)(F)F)c1,-,-,-,-
SMILES,FLuc inhib CS,FLuc act counter,PPC-1+TRAIL kill,C8 TRAIL sens
O=C1/C(=N\S(=O)(=O)c2cccs2)C([n+]2ccc(CCCc3ccccc3)cc2)=C([O-])c2ccccc21,.,.,-,-
O=C(c1cc(-c2ccc(F)cc2)on1)N1CCCCCC1,.,.,.,-
O=C(O)c1cccc(CN2C(=O)SC(Nc3ccccc3)C2=O)c1 (centres undefined),-,-,-,-
O=C1C(Cl)=C(Nc2ccccc2)C(=O)c2ccccc21,-,-,-,88.2
Cc1ccc(NC(=O)COC(=O)CNC(=O)C2CCCCC2)cc1S(=O)(=O)N(C)C,.,.,.,-
Cc1ccc(S(=O)(=O)N2CCOC23CCN(C(=O)C(=O)NCCC(C)C)CC3)cc1,.,.,.,-
CN(C)c1ccc(N=Nc2ccccc2C(=O)OCC(=O)N(C)C2CCCCC2)cc1,68,-,-,-
Cc1ccc(O)c(-c2cc(-c3ccc(F)cc3)no2)c1,.,.,.,68.9
Cc1c(C(=O)NCC2CCCO2)oc2ccccc12 (centres undefined),.,.,.,-
Clc1ccccc1/C=N/NC1=Nc2cccc3cccc1c23,-,-,-,-
Nc1nn(-c2ccccc2)c(N)c1N=Nc1ccc2c(c1)OCO2,50.8,-,-,-
COCCNC(=O)c1onc(CSc2ccccc2F)c1C(=O)O,-,-,55,-
O=C(Nc1ccc(Cl)cc1)C1=Cc2cc(Cl)ccc2OC1,-,-,-,-
NC(=O)N/N=C/c1sc(N2CCCCC2)nc1-c1cccs1,.,.,.,-
Cc1cc(C)c2sc(N(CCCN(C)C)C(=O)c3ccc(S(=O)(=O)N4CCc5ccccc5C4)cc3)nc2c1,.,.,.,92
COc1ccc(C(=O)O/N=C(\N)c2ccccn2)c(OC)c1,.,.,-,62
CNC1=C(N(C(C)=O)c2ccc(Br)cc2)C(=O)c2ccccc2C1=O,-,-,68,92
O=C(Nc1cc2ccccc2oc1=O)c1ccccc1,67.4,-,-,55.2
O=S(=O)(/C(=C\c1ccc(C(F)(F)F)cc1)c1nc2ccccc2[nH]1)c1ccccc1,.,.,.,85
CCCC(=O)Nc1ccc(C(=O)n2nnc3ccccc32)cc1,-,-,-,-
Cc1csc(NC(=O)c2cncc(Br)c2)n1,50,-,-,-
Cc1ccc(C(=O)Nc2nc3ccc(S(C)(=O)=O)cc3s2)o1,74,-,-,-
O=C(Nc1ccccc1)Nc1ccc2ncoc2c1,-,-,-,-
Clc1ccc(Nc2ncnc3c2cnn3-c2ccccc2)cc1,-,-,-,-
O=C(O)c1ccccc1C(=O)NCCc1c(C(=O)O)[nH]c2ccc(F)cc12,.,.,-,-
SMILES,FLuc inhib CS,FLuc act counter,PPC-1+TRAIL kill,C8 TRAIL sens
CCn1ccc(C(=O)Oc2ccc(Cl)cc2)n1,53.5,-,-,-
CCOC(=O)C1CCN(c2ncnc3c2cnn3-c2ccc(Cl)cc2)CC1,-,-,-,-
CC(=O)N1CCN(C(=S)Nc2ccc(SC(F)F)cc2)CC1,-,-,-,-
Clc1ccc(-n2ncc3c(N4CCCC4)ncnc32)cc1,75.0,-,-,55.2
Cc1ccc(-c2nc3ccccc3n2C)o1,68,-,-,-
O=C(/C=C/Nc1cccc([N+](=O)[O-])c1)c1cccs1,50.8,-,-,-
NC(=O)c1c(NC(=O)c2ccc([N+](=O)[O-])o2)sc2c1CCCC2,.,.,.,-
Cc1ccc2[nH]c(O)c(N=Nc3nc4ccccc4s3)c2c1,.,.,-,-
COc1ccccc1/C=N/Nc1nncc2ccccc12,-,-,-,-
O=C(O)c1cc(-c2c[nH]c3ccccc23)nc2cc3ccccc3cc12,.,.,-,52
CCOc1ccc(C(=O)O/N=C(\N)c2ccccn2)cc1,.,.,.,93
CCN(CC(=O)NCc1ccc(F)cc1)C(=O)C1CCN(S(=O)(=O)c2ccc(C(C)C)cc2)CC1,.,.,.,-
CCN(C[C@H]1N[C@@](Cc2ccccc2)(C(=O)OC)[C@H]2C(=O)N(Cc3ccccc3)C(=O)[C@@H]12)C(=O)Nc1ccc(C(F)(F)F)cc1,.,.,.,-
CCOC(=O)C1C(c2cccc([N+](=O)[O-])c2)C2C(=O)NN=C2CC1(C)O (centres undefined),-,-,-,-
O=C(NC(=S)N1CCN(c2ccc(C(F)(F)F)cc2[N+](=O)[O-])CC1)c1cccs1,-,-,-,50.6
O=C(N/N=C/c1ccc(-c2cccc(C(F)(F)F)c2)o1)c1cccc(F)c1,-,-,-,73
CCC(C)Nc1ccc(NC(C)CC)cc1 (centres undefined),.,.,.,76.8
COc1cccc(N2CCN(c3ncnc4c3[nH]c3ccccc34)CC2C)c1 (centres undefined),-,-,-,.
O=C1c2cccc(OCC(=O)N3N=C(c4cccs4)CC3c3ccc(F)cc3)c2CCN1Cc1cccnc1 (centres undefined),-,-,-,-
CC1CCC(C(C)C)C(OC(=O)Cn2c(-c3ccccc3)[n+](C)c3ccccc32)C1 (centres undefined),-,-,-,58!
N/C(Cc1ccc(Cl)cc1)=N\OC(=O)CCc1ccccc1,.,.,.,-
